Test results: ChEMBL document CHEMBL1148251, “Syntheses of sphingosine-1-phosphate analogues and their interaction with EDG/S1P receptors” (Bioorg Med Chem Lett, 2004)

Columns and labels:
Assay type in all cases: cell-based
[1] = target: Sphingosine 1-phosphate receptor 1 (Homo sapiens) (UniProt P21453); assay: Percent binding affinity to displace radioligand [3H]SIP from Sphingosine 1-phosphate receptor Edg-1 expressed in CHO cells
Method in brief: (§1)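 Whole transfected CHO cells (Edg-1, Edg-3 or Edg-5; mock-transfected control), confluent, rinsed twice in ice-cold buffer (20 mM Tris–HCl pH 7.5, 100 mM NaCl, 15 mM NaF, 0.4% BSA), then held on ice 90 min with 2 nM [3H]-S1P ± 1 µM test ligand. Unbound label washed off, cells solubilized in SDS/NaOH/Na2CO3, bound radioactivity counted by liquid scintillation; duplicate determinations, mean ± SD.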

[2] = target: Sphingosine 1-phosphate receptor 3 (Homo sapiens) (UniProt Q99500); assay: Percent binding affinity to displace radioligand [3H]SIP from EDG-3/S1P3 receptors expressed in CHO cells; method in brief: as §1
[3] = target: Sphingosine 1-phosphate receptor 2 (Homo sapiens) (UniProt O95136); assay: Percent binding affinity to displace radioligand [3H]-SIP from EDG-5/S1P2 receptors expressed in CHO cells; method in brief: as §1
Sequence of Sphingosine 1-phosphate receptor 2 (Homo sapiens) (O95136 whole entry): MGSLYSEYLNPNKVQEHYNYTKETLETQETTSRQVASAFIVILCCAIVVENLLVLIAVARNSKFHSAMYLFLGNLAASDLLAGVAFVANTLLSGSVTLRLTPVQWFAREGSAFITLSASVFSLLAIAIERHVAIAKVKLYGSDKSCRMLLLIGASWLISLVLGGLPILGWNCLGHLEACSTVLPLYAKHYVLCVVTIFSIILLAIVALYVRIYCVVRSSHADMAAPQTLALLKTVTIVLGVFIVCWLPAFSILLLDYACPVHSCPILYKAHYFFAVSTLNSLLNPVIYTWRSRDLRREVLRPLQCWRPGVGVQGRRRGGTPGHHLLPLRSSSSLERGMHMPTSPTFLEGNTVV

Sequence of Sphingosine 1-phosphate receptor 1 (Homo sapiens) (P21453 whole entry): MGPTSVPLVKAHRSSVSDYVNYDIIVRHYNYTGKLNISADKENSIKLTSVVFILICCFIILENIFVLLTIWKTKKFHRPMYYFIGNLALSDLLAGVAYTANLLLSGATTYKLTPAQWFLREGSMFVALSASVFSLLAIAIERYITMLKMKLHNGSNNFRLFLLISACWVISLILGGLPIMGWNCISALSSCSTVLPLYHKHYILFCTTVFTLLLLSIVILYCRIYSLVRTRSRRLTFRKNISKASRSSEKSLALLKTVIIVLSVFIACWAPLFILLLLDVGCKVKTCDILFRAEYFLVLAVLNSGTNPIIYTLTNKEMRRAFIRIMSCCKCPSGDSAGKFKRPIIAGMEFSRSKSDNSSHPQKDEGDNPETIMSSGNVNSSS
Sequence of Sphingosine 1-phosphate receptor 3 (Homo sapiens) (Q99500 whole entry): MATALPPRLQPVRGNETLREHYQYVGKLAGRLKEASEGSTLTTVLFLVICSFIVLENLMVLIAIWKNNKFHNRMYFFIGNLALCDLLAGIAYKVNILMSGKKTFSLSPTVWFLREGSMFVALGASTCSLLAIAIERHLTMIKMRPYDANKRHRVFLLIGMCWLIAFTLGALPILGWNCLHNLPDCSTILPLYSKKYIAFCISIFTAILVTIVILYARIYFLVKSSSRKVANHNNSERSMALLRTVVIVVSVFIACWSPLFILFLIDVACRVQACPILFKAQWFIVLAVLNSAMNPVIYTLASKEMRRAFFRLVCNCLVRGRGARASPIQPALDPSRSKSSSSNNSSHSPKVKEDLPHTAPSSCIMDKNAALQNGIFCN

% binding [1]	% binding [2]	% binding [3]	SMILES
55.1%	–	–	CCCCCCCCCCCCC/C=C/[C@@H](O)[C@H](COP(=O)(O)O)NC
–	82%	84%	CCCCCCCCCCCCCC[C@@H](N)COP(=O)(O)O
51.4%	–	–	CCCCCCCCCCCCC/C=C/[C@@H](O)[C@H](COP(=O)(O)O)NCC
